We go through 25 molecules from ChEMBL document CHEMBL1123304 (J Med Chem, 1986).

The species named for data set [1] is Felis catus. Nature of the data set: Compound was tested for potentiating the dopamine-induced hypotension in cats. Format: functional.
For data set [2], the species on record is Mus musculus. Nature of the data set: Amphetamine induced motility in mice. Type of data set: functional.
The test system of data set [3] is Mus musculus. Nature of the data set: Dose influencing (+/-) the spontaneous motility in mice, administered intraperitoneally (ip). Type of data set: functional. The essentials: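 CFLP male mice, 10/group. Spontaneous motility recorded in a circuit-closing apparatus, no amphetamine. Compounds given 15 or 30 min before testing. Vehicle controls. Minimum dose raising (+) or lowering (−) motility, ip.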

The species named for data set [4] is Mus musculus. Nature of the data set: Inhibitory activity against reserpine hypothermia in mice. Type of data set: functional. The essentials:
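Mice (male CFLP, 18–22 g, 10/group) given reserpine 1 mg/kg ip 3 h before testing. Rectal temperature read with a thermistor probe. Compounds given sc 15 or 30 min before testing. Minimum effective dose.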

Data set [5] relates to Mus musculus. Kind of data set: Inhibitory activity against tetrabenazine catalepsy in mice (sc). Format: functional.
Data set [6] has as its system Mus musculus. Kind of data set: Inhibition of tetrabenazine ptosis in mice (sc). Format: functional.
Data set [7] can be described thus: Lethal effect was determined in mice. Format: ADME, organism-based. As to conditions: mouse, in vivo. The essentials: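 Male CFLP (Swiss) mice, 18–22 g, dosed sc. Vehicle was physiological saline, with Tween-80 added for some compounds in this determination; controls received the solvent. LD50 in mg/kg determined.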
In data set [8] the target is Sodium-dependent dopamine transporter (Rattus norvegicus) (UniProt P23977). Kind of data set: Inhibitory activity against inducing stereotypy in rats. Format: functional. Put shortly: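 Male CFY (Sprague-Dawley) rats. Animals showing stereotypy were placed in an activity meter. Doses giving 5 times control motility were determined. Minimum effective dose, sc.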

One may read the ED50 as the midpoint of the dose-response relation. The low end stands for greater potency, the high end for weaker potency. What is called LD50 is the dose at which mortality reaches 50%.

Sodium-dependent dopamine transporter (Rattus norvegicus), sequence (P23977 whole entry): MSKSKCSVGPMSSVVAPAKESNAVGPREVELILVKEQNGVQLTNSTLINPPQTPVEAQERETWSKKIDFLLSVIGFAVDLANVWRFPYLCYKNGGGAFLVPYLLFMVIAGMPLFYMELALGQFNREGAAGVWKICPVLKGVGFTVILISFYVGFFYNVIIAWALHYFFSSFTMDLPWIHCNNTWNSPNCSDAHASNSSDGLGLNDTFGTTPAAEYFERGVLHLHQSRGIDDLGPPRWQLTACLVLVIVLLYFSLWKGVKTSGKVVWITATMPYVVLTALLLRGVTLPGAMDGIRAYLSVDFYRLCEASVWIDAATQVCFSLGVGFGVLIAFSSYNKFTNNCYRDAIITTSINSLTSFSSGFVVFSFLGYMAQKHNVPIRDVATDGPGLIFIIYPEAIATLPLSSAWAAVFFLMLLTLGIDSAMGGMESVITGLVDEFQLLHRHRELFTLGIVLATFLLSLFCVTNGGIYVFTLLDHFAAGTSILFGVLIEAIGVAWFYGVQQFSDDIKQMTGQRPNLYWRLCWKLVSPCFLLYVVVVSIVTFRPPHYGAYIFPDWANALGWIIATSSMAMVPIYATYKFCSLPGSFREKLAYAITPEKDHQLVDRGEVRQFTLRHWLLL

For the molecule `CCCCNCCC(=O)Nc1cccc2c1CN(C)CC2c1ccccc1` (stereo not given), the EDmin was over 5 mg/kg in data set [1]; over 80 mg/kg in data set [2]; over 80 mg/kg in data set [3]; over 40 mg/kg in data set [4]; over 83 mg/kg in data set [8]. Besides, the ED50 is about 46 mg/kg in data set [5] and 74 mg/kg in data set [6]. In data set [7], this molecule yielded an LD50 of 292 mg/kg.

Take `CN1Cc2c(N)cccc2C(c2ccc(Cl)cc2)C1` (stereo not given): the EDmin in data set [2] was 5 mg/kg; in data set [3] it was 10 mg/kg; in data set [4], 2 mg/kg. Also, the 50% effective dose (ED50) in data set [5] turned out to be 1.6 mg/kg; in data set [6] it was 1.1 mg/kg. The same molecule registered a median lethal dose (LD50) in data set [7] of 240 mg/kg.

As to `CCCCNC(=O)Nc1cccc2c1CN(C)CC2c1ccccc1` (stereo not given), the EDmin was 2 mg/kg in data set [1]; 80 mg/kg in data set [2]; 80 mg/kg in data set [3]; over 40 mg/kg in data set [4]; over 83 mg/kg in data set [8]. For the same molecule, the 50% effective dose (ED50) in data set [5] was about 40 mg/kg; in data set [6], 23 mg/kg. The molecule also yielded an LD50 in data set [7] of 430 mg/kg.

Consider `CCCCNCC(=O)Nc1cccc2c1CN(C)CC2c1ccc(Cl)cc1` (stereo not given), for which the EDmin in data set [1] was 0.5 mg/kg; in data set [2], over 20 mg/kg; in data set [3], over 20 mg/kg; in data set [4], 5 mg/kg; in data set [8], 32.8 mg/kg. Moreover, the ED50 amounted to 13.5 mg/kg in data set [5] and 3.9 mg/kg in data set [6]. Besides, in data set [7], the 50% lethal dose (LD50) was found to be 320 mg/kg.

On to `CCCCOC(=O)Nc1cccc2c1CN(C)CC2c1ccccc1` (stereo not given), for which the EDmin in data set [1] was 2 mg/kg; in data set [2], over 5 mg/kg; in data set [3], 5 mg/kg; in data set [4], 20 mg/kg; in data set [8], 20.5 mg/kg. The ED50 in data set [5] worked out at 4 mg/kg; in data set [6] it was 2.6 mg/kg. Besides, the LD50 in data set [7] was found to be 180 mg/kg.

With `CCCCNC(=O)Nc1cccc2c1CN(C)CC2c1ccc(Cl)cc1` (stereo not given), the EDmin in data set [1] was 3 mg/kg; in data set [2], over 30 mg/kg; in data set [3] it was 15 mg/kg; in data set [4], over 100 mg/kg; in data set [8], 134 mg/kg. The ED50 came out at 44 mg/kg in data set [5] and 15 mg/kg in data set [6]. Further, the LD50 in data set [7] is over 1000 mg/kg.

Regarding `CCCNC(=O)Nc1cccc2c1CN(C)CC2c1ccccc1` (stereo not given), the EDmin is 10 mg/kg in data set [1]; 80 mg/kg in data set [2]; over 80 mg/kg in data set [3]; over 60 mg/kg in data set [4]; over 83 mg/kg in data set [8]. The ED50 in data set [5] and in data set [6] was over 80 mg/kg in each case. Further, the median lethal dose (LD50) in data set [7] was 455 mg/kg.

As to `CCOC(=O)Nc1cccc2c1CN(C)CC2c1ccccc1` (stereo not given), the EDmin was 4 mg/kg in data set [2], over 8 mg/kg in data set [3], 2 mg/kg in data set [4] and over 12.8 mg/kg in data set [8]. Besides, the ED50 was 3.2 mg/kg in data set [5] and about 4 mg/kg in data set [6]. This molecule also registered an LD50 in data set [7] of 71 mg/kg.

As to `CCCCNCC(=O)Nc1cccc2c1CN(C)CC2c1ccc(C)cc1` (stereo not given), the EDmin in data set [1] was 1 mg/kg; in data set [2], over 10 mg/kg; in data set [3] it was 5 mg/kg; in data set [4], 10 mg/kg; in data set [8], 52.4 mg/kg. Also, the ED50 was 34 mg/kg in data set [5] and about 2.5 mg/kg in data set [6]. The median lethal dose (LD50) in data set [7] stood at 320 mg/kg.

Take `CCCCNCC(=O)Nc1cccc2c1CN(C)CC2c1ccccc1` (stereo not given): the EDmin in data set [1] was 2 mg/kg; in data set [2], over 30 mg/kg; in data set [3] it was 15 mg/kg; in data set [4], over 40 mg/kg; in data set [8], 32.8 mg/kg. The molecule further yielded an ED50 in data set [5] of 32 mg/kg. Besides, the LD50 in data set [7] worked out at 240 mg/kg.

Regarding `CCNCC(=O)Nc1cccc2c1CN(C)CC2c1ccc(C)cc1` (stereo not given), the EDmin was 1.5 mg/kg in data set [1]; over 10 mg/kg in data set [2]; 10 mg/kg in data set [3]; 20 mg/kg in data set [4]; over 83 mg/kg in data set [8]. Further, the 50% effective dose (ED50) in data set [5] is about 45 mg/kg; in data set [6], 5.6 mg/kg. Also, the LD50 in data set [7] is 320 mg/kg.

For `CN1Cc2c(NC(=O)OCc3ccccc3)cccc2C(c2ccccc2)C1` (stereo not given), the EDmin in data set [1] is over 5 mg/kg; in data set [2], 100 mg/kg; in data set [3], 100 mg/kg; in data set [4], 20 mg/kg; in data set [8], 12 mg/kg. The ED50 in data set [5] was about 15 mg/kg; in data set [6], 16 mg/kg. Further, the LD50 in data set [7] is over 1000 mg/kg.

With `CCNCC(=O)Nc1cccc2c1CN(C)CC2c1ccccc1` (stereo not given), the EDmin in data set [1] is 2 mg/kg; in data set [2], over 30 mg/kg; in data set [3], over 60 mg/kg; in data set [4] it was 60 mg/kg; in data set [8], 52.4 mg/kg. The 50% effect level in data set [5] (ED50) was put at a dose of 47 mg/kg. The molecule also showed an LD50 in data set [7] of 320 mg/kg.

With `CCOC(=O)Nc1cccc2c1CN(C)CC2c1ccc(Cl)cc1` (stereo not given), the EDmin in data set [1] was 0.5 mg/kg; in data set [2], 20 mg/kg; in data set [3], 3 mg/kg; in data set [4] it was 10 mg/kg; in data set [8] it was 5.2 mg/kg. Besides, the results for the ED50 in data set [5] and in data set [6] were 4.8 mg/kg and 0.6 mg/kg, respectively. The molecule further returned an LD50 in data set [7] of 830 mg/kg.

Take `CCOC(=O)Nc1cccc2c1CN(C)CC2c1ccc(F)cc1` (stereo not given): the EDmin in data set [1] worked out at 2 mg/kg; in data set [2] it was 5 mg/kg; in data set [3] it was 20 mg/kg; in data set [4], 10 mg/kg; in data set [8], 8 mg/kg. Further, the values for the ED50 in data set [5] and in data set [6] were 3.5 mg/kg and 3.3 mg/kg, respectively. Besides, in data set [7], the LD50 is 255 mg/kg.

Take `CCNCCC(=O)Nc1cccc2c1CN(C)CC2c1ccccc1` (stereo not given): the EDmin was 4 mg/kg in data set [1]; over 160 mg/kg in data set [2]; 160 mg/kg in data set [3]; 200 mg/kg in data set [4]; 134 mg/kg in data set [8]. The ED50 is over 200 mg/kg in data set [5] and over 160 mg/kg in data set [6]. Further, the LD50 in data set [7] was 720 mg/kg.

`CN1Cc2c(NC(=O)CN3CCCC3)cccc2C(c2ccccc2)C1` (stereo not given): the EDmin in data set [1] was 3 mg/kg; in data set [2], over 120 mg/kg; in data set [3], 120 mg/kg; in data set [4], 50 mg/kg; in data set [8] it was 52.4 mg/kg. In addition, the 50% effective dose (ED50) in data set [5] is 39 mg/kg; in data set [6] it was about 25 mg/kg. Moreover, the LD50 in data set [7] was 380 mg/kg.

In the case of `CC(C)NCC(=O)Nc1cccc2c1CN(C)CC2c1ccccc1` (stereo not given), the EDmin in data set [1] was 1 mg/kg; in data set [2] it was over 30 mg/kg; in data set [3] it was 30 mg/kg; in data set [4], 20 mg/kg; in data set [8], over 52.4 mg/kg. Also, the 50% effective dose (ED50) in data set [5] stood at 14 mg/kg. This molecule displayed a 50% lethal dose (LD50) in data set [7] of 300 mg/kg.

For the molecule `CCCCNC(=O)Nc1cccc2c1CN(C)CC2c1ccc(C)cc1` (stereo not given), the EDmin was over 5 mg/kg in data set [1]; 20 mg/kg in data set [2]; 20 mg/kg in data set [3]; 20 mg/kg in data set [4]; 83 mg/kg in data set [8]. For the same molecule, the results for the ED50 in data set [5] and in data set [6] were 40 mg/kg and about 15 mg/kg, respectively. The molecule also returned a median lethal dose (LD50) in data set [7] of over 1200 mg/kg.

On to `CC(C)c1ccc(C2CN(C)Cc3c(N)cccc32)cc1` (stereo not given), for which the EDmin in data set [1] is 2 mg/kg; in data set [2] it was 80 mg/kg; in data set [3], 80 mg/kg; in data set [4] it was 50 mg/kg. The values for the 50% effective dose (ED50) in data set [5] and in data set [6] were over 80 mg/kg and 68 mg/kg, respectively. In data set [7], this molecule gave a median lethal dose (LD50) of 1100 mg/kg.

Regarding `CN1Cc2c(N)cccc2C(c2ccc(F)cc2)C1` (stereo not given), the EDmin in data set [1] stood at 0.2 mg/kg; in data set [2], 10 mg/kg; in data set [3], 5 mg/kg; in data set [4], 2 mg/kg. For the same molecule, the 50% effective dose (ED50) in data set [5] was about 3.6 mg/kg; in data set [6], 0.25 mg/kg. The molecule further gave an LD50 in data set [7] of 222 mg/kg.

As for `CN1Cc2c(NC(=O)CN3CCOCC3)cccc2C(c2ccccc2)C1` (stereo not given), the EDmin was 3 mg/kg in data set [1]; 60 mg/kg in data set [2]; 60 mg/kg in data set [3]; 20 mg/kg in data set [4]; 83 mg/kg in data set [8]. This molecule also displayed an ED50 in data set [5] of 39 mg/kg. The LD50 in data set [7] was found to be 295 mg/kg.

With `CCNC(=O)Nc1cccc2c1CN(C)CC2c1ccccc1` (stereo not given), the EDmin in data set [1] is 6 mg/kg; in data set [2] it was 40 mg/kg; in data set [3], 80 mg/kg; in data set [4] it was 40 mg/kg; in data set [8], over 83 mg/kg. Also, the median effective dose (ED50) was 80 mg/kg in data set [5] and 54 mg/kg in data set [6]. Besides, in data set [7], the 50% lethal dose (LD50) was 290 mg/kg.

As for `CCNCC(=O)Nc1cccc2c1CN(C)CC2c1ccc(Cl)cc1` (stereo not given), the EDmin in data set [1] was 0.5 mg/kg; in data set [2], over 20 mg/kg; in data set [3], 20 mg/kg; in data set [4] it was 5 mg/kg; in data set [8] it was 32.8 mg/kg. For the same molecule, the ED50 in data set [5] was found to be 24 mg/kg; in data set [6], 6.4 mg/kg. Further, the median lethal dose (LD50) in data set [7] came to 325 mg/kg.

As for `CN1Cc2c(NC(=O)CN3CCCCC3)cccc2C(c2ccccc2)C1` (stereo not given), the EDmin in data set [1] was 3.5 mg/kg; in data set [2], over 60 mg/kg; in data set [3], over 100 mg/kg; in data set [4], 20 mg/kg; in data set [8], over 83 mg/kg. This molecule also gave an ED50 in data set [5] of about 65 mg/kg. In data set [7], this molecule returned an LD50 of 520 mg/kg.
